Results as given in ChEMBL document CHEMBL5724801, “EUbOPEN Chemogenomics Library - Multiplex” (2024).
Where “and” joins values, the source holds several entries; their conditions need not be identical. Identical values can stand only once.

System: HEK-293T
Assay: Multiplex assay against HEK293T
Format: toxicity, cell-based
Conditions: human
How it was run: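 Tubulin, mitochondrial-mass and membrane-permeability phenotypes are per cents of healthy-nucleus cells. Cells were gated by CellPathfinder machine learning into Hoechst high-intensity objects or normal cells, normal cells into healthy, pyknosed or fragmented nuclei, and pyknosed cells into mitotic or apoptotic. Before that, live cells stained at seeding with Hoechst33342, BioTracker Green Microtubule Cytoskeleton Dye, MitoTracker Red and Annexin V Alexa Fluor 680 were imaged on a CQ1 microscope at 37°C and 5% CO2 after compound addition.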

[1] = 12 h, 1 µM, compound concentration 1 uM
[2] = 12 h, 10 µM, compound concentration 10 uM
[3] = 24 h, 1 µM, compound concentration 1 uM
[4] = 24 h, 10 µM, compound concentration 10 uM
[5] = 48 h, 1 µM, compound concentration 1 uM
[6] = 48 h, 10 µM, compound concentration 10 uM

## CC(/C=C1\SC(=S)N(CCCC(=O)Nc2ccc(C(=O)O)c(O)c2)C1=O)=C\c1ccccc1
[1]
  Population Apoptotic (%): 34% and 50%
  Population Fragmented Nuclei (%): 6%
  Population Healthy Nuclei (%): 81% and 84%
  Population Hoechst High Intensity Objects (%): 6%
  Population Membrane Permeable-Phenotype (%): 0%
  Population Mitochondria Different-Phenotype (%): 41% and 62%
  Population Mitotic Cells (%): 65% and 50%
  Population Normal (%): 93%
  Population Pyknosed Nuclei (%): 11% and 8%
  Population Tubulin-Different-Phenotype (%): 31% and 20%
  Total Cell Count: 422 and 389
[2]
  Population Apoptotic (%): 43% and 51%
  Population Fragmented Nuclei (%): 5%
  Population Healthy Nuclei (%): 76% and 79%
  Population Hoechst High Intensity Objects (%): 7%
  Population Membrane Permeable-Phenotype (%): 0%
  Population Mitochondria Different-Phenotype (%): 45% and 49%
  Population Mitotic Cells (%): 56% and 48%
  Population Normal (%): 92%
  Population Pyknosed Nuclei (%): 18% and 15%
  Population Tubulin-Different-Phenotype (%): 35% and 26%
  Total Cell Count: 313 and 327
[3]
  Population Apoptotic (%): 27% and 31%
  Population Fragmented Nuclei (%): 9% and 7%
  Population Healthy Nuclei (%): 79% and 83%
  Population Hoechst High Intensity Objects (%): 4% and 7%
  Population Membrane Permeable-Phenotype (%): 0%
  Population Mitochondria Different-Phenotype (%): 28% and 52%
  Population Mitotic Cells (%): 72% and 68%
  Population Normal (%): 95% and 92%
  Population Pyknosed Nuclei (%): 10% and 8%
  Population Tubulin-Different-Phenotype (%): 26% and 21%
  Total Cell Count: 604 and 491
[4]
  Population Apoptotic (%): 33% and 39%
  Population Fragmented Nuclei (%): 8%
  Population Healthy Nuclei (%): 75% and 79%
  Population Hoechst High Intensity Objects (%): 5% and 6%
  Population Membrane Permeable-Phenotype (%): 0%
  Population Mitochondria Different-Phenotype (%): 34% and 40%
  Population Mitotic Cells (%): 66% and 60%
  Population Normal (%): 94% and 93%
  Population Pyknosed Nuclei (%): 16% and 12%
  Population Tubulin-Different-Phenotype (%): 31% and 20%
  Total Cell Count: 369 and 422
[5]
  Population Apoptotic (%): 23% and 19%
  Population Fragmented Nuclei (%): 13% and 14%
  Population Healthy Nuclei (%): 79%
  Population Hoechst High Intensity Objects (%): 2% and 5%
  Population Membrane Permeable-Phenotype (%): 1% and 0%
  Population Mitochondria Different-Phenotype (%): 16% and 26%
  Population Mitotic Cells (%): 76% and 80%
  Population Normal (%): 97% and 94%
  Population Pyknosed Nuclei (%): 7% and 6%
  Population Tubulin-Different-Phenotype (%): 14% and 13%
  Total Cell Count: 998 and 673
[6]
  Population Apoptotic (%): 24% and 39%
  Population Fragmented Nuclei (%): 9% and 11%
  Population Healthy Nuclei (%): 79% and 82%
  Population Hoechst High Intensity Objects (%): 3% and 5%
  Population Membrane Permeable-Phenotype (%): 2%
  Population Mitochondria Different-Phenotype (%): 25% and 23%
  Population Mitotic Cells (%): 75% and 60%
  Population Normal (%): 96% and 94%
  Population Pyknosed Nuclei (%): 10% and 6%
  Population Tubulin-Different-Phenotype (%): 22% and 24%
  Total Cell Count: 479 and 555

## CCCCCC(O)/C=C/[C@H]1C(=O)CC(O)C1C/C=C\CCCC(=O)O (stereo partly drawn)
[1]
  Population Apoptotic (%): 29% and 39%
  Population Fragmented Nuclei (%): 8% and 7%
  Population Healthy Nuclei (%): 80% and 83%
  Population Hoechst High Intensity Objects (%): 8% and 6%
  Population Membrane Permeable-Phenotype (%): 0%
  Population Mitochondria Different-Phenotype (%): 44% and 56%
  Population Mitotic Cells (%): 70% and 60%
  Population Normal (%): 91% and 93%
  Population Pyknosed Nuclei (%): 11% and 9%
  Population Tubulin-Different-Phenotype (%): 23% and 20%
  Total Cell Count: 409 and 383
[2]
  Population Apoptotic (%): 48% and 54%
  Population Fragmented Nuclei (%): 6%
  Population Healthy Nuclei (%): 79% and 77%
  Population Hoechst High Intensity Objects (%): 9% and 7%
  Population Membrane Permeable-Phenotype (%): 0%
  Population Mitochondria Different-Phenotype (%): 48% and 59%
  Population Mitotic Cells (%): 51% and 46%
  Population Normal (%): 90% and 92%
  Population Pyknosed Nuclei (%): 14% and 15%
  Population Tubulin-Different-Phenotype (%): 31% and 25%
  Total Cell Count: 409 and 343
[3]
  Population Apoptotic (%): 40% and 44%
  Population Fragmented Nuclei (%): 8% and 7%
  Population Healthy Nuclei (%): 83% and 84%
  Population Hoechst High Intensity Objects (%): 3% and 7%
  Population Membrane Permeable-Phenotype (%): 1% and 0%
  Population Mitochondria Different-Phenotype (%): 22% and 41%
  Population Mitotic Cells (%): 59% and 55%
  Population Normal (%): 96% and 92%
  Population Pyknosed Nuclei (%): 8% and 7%
  Population Tubulin-Different-Phenotype (%): 11% and 14%
  Total Cell Count: 611 and 492
[4]
  Population Apoptotic (%): 27% and 44%
  Population Fragmented Nuclei (%): 10% and 9%
  Population Healthy Nuclei (%): 75% and 77%
  Population Hoechst High Intensity Objects (%): 4% and 9%
  Population Membrane Permeable-Phenotype (%): 0%
  Population Mitochondria Different-Phenotype (%): 29% and 50%
  Population Mitotic Cells (%): 72% and 55%
  Population Normal (%): 95% and 90%
  Population Pyknosed Nuclei (%): 13%
  Population Tubulin-Different-Phenotype (%): 16% and 21%
  Total Cell Count: 523 and 388
[5]
  Population Apoptotic (%): 29% and 30%
  Population Fragmented Nuclei (%): 12% and 13%
  Population Healthy Nuclei (%): 79% and 81%
  Population Hoechst High Intensity Objects (%): 1% and 3%
  Population Membrane Permeable-Phenotype (%): 1% and 2%
  Population Mitochondria Different-Phenotype (%): 20% and 19%
  Population Mitotic Cells (%): 70% and 69%
  Population Normal (%): 98% and 96%
  Population Pyknosed Nuclei (%): 7% and 5%
  Population Tubulin-Different-Phenotype (%): 8% and 7%
  Total Cell Count: 864 and 775
[6]
  Population Apoptotic (%): 22% and 51%
  Population Fragmented Nuclei (%): 12% and 10%
  Population Healthy Nuclei (%): 79% and 80%
  Population Hoechst High Intensity Objects (%): 1% and 3%
  Population Membrane Permeable-Phenotype (%): 0%
  Population Mitochondria Different-Phenotype (%): 17% and 26%
  Population Mitotic Cells (%): 77% and 48%
  Population Normal (%): 98% and 96%
  Population Pyknosed Nuclei (%): 8%
  Population Tubulin-Different-Phenotype (%): 7% and 8%
  Total Cell Count: 815 and 544

## COc1cc2nc(N3CCN(C(=O)COc4c(OC)cccc4C(C)C)CC3)nc(N)c2cc1OC.Cl.Cl
[1]
  Population Apoptotic (%): 35% and 46%
  Population Fragmented Nuclei (%): 12% and 8%
  Population Healthy Nuclei (%): 77% and 81%
  Population Hoechst High Intensity Objects (%): 5% and 4%
  Population Membrane Permeable-Phenotype (%): 0%
  Population Mitochondria Different-Phenotype (%): 48% and 58%
  Population Mitotic Cells (%): 64% and 53%
  Population Normal (%): 94% and 95%
  Population Pyknosed Nuclei (%): 9%
  Population Tubulin-Different-Phenotype (%): 23% and 18%
  Total Cell Count: 402 and 365
[2]
  Population Apoptotic (%): 52% and 57%
  Population Fragmented Nuclei (%): 13% and 14%
  Population Healthy Nuclei (%): 69% and 67%
  Population Hoechst High Intensity Objects (%): 25% and 18%
  Population Membrane Permeable-Phenotype (%): 1% and 3%
  Population Mitochondria Different-Phenotype (%): 74% and 66%
  Population Mitotic Cells (%): 48% and 42%
  Population Normal (%): 74% and 81%
  Population Pyknosed Nuclei (%): 17% and 18%
  Population Tubulin-Different-Phenotype (%): 81% and 66%
  Total Cell Count: 386 and 286
[3]
  Population Apoptotic (%): 35% and 42%
  Population Fragmented Nuclei (%): 11% and 8%
  Population Healthy Nuclei (%): 77% and 84%
  Population Hoechst High Intensity Objects (%): 5% and 2%
  Population Membrane Permeable-Phenotype (%): 0%
  Population Mitochondria Different-Phenotype (%): 27% and 44%
  Population Mitotic Cells (%): 64% and 57%
  Population Normal (%): 95% and 97%
  Population Pyknosed Nuclei (%): 10% and 7%
  Population Tubulin-Different-Phenotype (%): 19% and 16%
  Total Cell Count: 540 and 472
[4]
  Population Apoptotic (%): 42% and 51%
  Population Fragmented Nuclei (%): 14% and 13%
  Population Healthy Nuclei (%): 64% and 59%
  Population Hoechst High Intensity Objects (%): 29% and 39%
  Population Membrane Permeable-Phenotype (%): 2%
  Population Mitochondria Different-Phenotype (%): 68% and 72%
  Population Mitotic Cells (%): 57% and 48%
  Population Normal (%): 70% and 60%
  Population Pyknosed Nuclei (%): 21% and 27%
  Population Tubulin-Different-Phenotype (%): 69% and 63%
  Total Cell Count: 498 and 286
[5]
  Population Apoptotic (%): 28% and 11%
  Population Fragmented Nuclei (%): 16% and 15%
  Population Healthy Nuclei (%): 76% and 78%
  Population Hoechst High Intensity Objects (%): 2% and 3%
  Population Membrane Permeable-Phenotype (%): 1% and 0%
  Population Mitochondria Different-Phenotype (%): 18%
  Population Mitotic Cells (%): 71% and 88%
  Population Normal (%): 97% and 96%
  Population Pyknosed Nuclei (%): 6%
  Population Tubulin-Different-Phenotype (%): 11% and 12%
  Total Cell Count: 930 and 737
[6]
  Population Apoptotic (%): 31% and 30%
  Population Fragmented Nuclei (%): 18% and 17%
  Population Healthy Nuclei (%): 56% and 59%
  Population Hoechst High Intensity Objects (%): 41% and 46%
  Population Membrane Permeable-Phenotype (%): 3% and 1%
  Population Mitochondria Different-Phenotype (%): 48% and 49%
  Population Mitotic Cells (%): 68% and 69%
  Population Normal (%): 58% and 53%
  Population Pyknosed Nuclei (%): 25% and 23%
  Population Tubulin-Different-Phenotype (%): 56% and 38%
  Total Cell Count: 660 and 430
